Results reported in ChEMBL document CHEMBL3044702, “Synthesis and insecticidal activities of novel N-sulfenyl-N'-tert-butyl-N,N'-diacylhydrazines. 3. N-(alkyldithio), n-(aminothio), and N,N-dithio derivatives” (2008).
Converted amounts (≈) assume the structure as drawn.

Legend:
Type in all cases: functional
Mythimna separata [1] = assay: Larvicidal activity against fourth-instar larval stage of Mythimna separata (Oriental armyworm) in compound-pretreated corn leaves assessed as mortality at 2.5 mg/kg at 25 +/-1 degC measured after 4 days
How it was run: (§1)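 Insects were reared in the laboratory and tested at 25 ± 1 °C, with repeats as statistics required. Larvae were scored dead or alive. Mortality was corrected by Abbott's formula and expressed on a 0–100 scale, where 0 is no activity and 100 is total kill.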

Mythimna separata [2] = assay: Larvicidal activity against fourth-instar larval stage of Mythimna separata (Oriental armyworm) in compound-pretreated corn leaves assessed as mortality at 10 mg/kg at 25 +/-1 degC measured after 4 days; how it was run: as §1
Mythimna separata [3] = assay: Larvicidal activity against fourth-instar larval stage of Mythimna separata (Oriental armyworm) in compound-pretreated corn leaves assessed as mortality at 50 mg/kg at 25 +/-1 degC measured after 4 days; how it was run: as §1
Mythimna separata [4] = assay: Larvicidal activity against fourth-instar larval stage of Mythimna separata (Oriental armyworm) in compound-pretreated corn leaves assessed as mortality at 100 mg/kg at 25 +/-1 degC measured after 4 days; how it was run: as §1
Mythimna separata [5] = assay: Larvicidal activity against fourth-instar larval stage of Mythimna separata (Oriental armyworm) in compound-pretreated corn leaves assessed as mortality at 200 mg/kg at 25 +/-1 degC measured after 4 days; how it was run: as §1
Mythimna separata [6] = assay: Larvicidal activity against fourth-instar larval stage of Mythimna separata (Oriental armyworm) in compound-pretreated corn leaves assessed as mortality at 20 mg/kg at 25 +/-1 degC measured after 4 days; how it was run: as §1
Mythimna separata [7] = assay: Larvicidal activity against fourth-instar larval stage of Mythimna separata (Oriental armyworm) in compound-pretreated corn leaves assessed as mortality at 40 mg/kg at 25 +/-1 degC measured after 4 days; how it was run: as §1
Mythimna separata [8] = assay: Larvicidal activity against fourth-instar larval stage of Mythimna separata (Oriental armyworm) in compound-pretreated corn leaves assessed as mortality at 25 mg/kg at 25 +/-1 degC measured after 4 days; how it was run: as §1
Mythimna separata [9] = assay: Larvicidal activity against fourth-instar larval stage of Mythimna separata (Oriental armyworm) in compound-pretreated corn leaves assessed as mortality at 5 mg/kg at 25 +/-1 degC measured after 4 days; how it was run: as §1
Mythimna separata [10] = assay: Larvicidal activity against fourth-instar larval stage of Mythimna separata (Oriental armyworm) in compound-pretreated corn leaves assessed as mortality at 30 mg/kg at 25 +/-1 degC measured after 4 days; how it was run: as §1
Plutella xylostella [11] = assay: Toxic ratio of RH-5992 LC50 to compound LC50 for second-instar larval stage of Plutella xylostella (diamondback moth) measured after 6 days by leaf-dip method
How it was run: (§2)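 Leaf-dip assay on laboratory-reared diamondback moth larvae at 25 ± 1 °C. Fresh cabbage leaf disks 1.8 cm across were dipped in test solution for 15 s. Larvae were scored dead or alive, and mortality was corrected by Abbott's formula. Mortality-regression data were put through Finney probit analysis to give LC50 for the test compounds and the parent reference.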

Plutella xylostella [12] = assay: Larvicidal activity against second-instar larval stage of Plutella xylostella (diamondback moth) in cabbage leaves assessed as mortality at 25 +/-1 degC treated for 15 secs before larval infestation measured after 6 days by leaf-dip method; conditions: 144 h; how it was run: as §2

Row | SMILES | mortality at 2.5 mg/kg (Mythimna separata [1]) [%] | mortality at 10 mg/kg (Mythimna separata [2]) [%] | mortality at 50 mg/kg (Mythimna separata [3]) [%] | mortality at 100 mg/kg (Mythimna separata [4]) [%] | mortality at 200 mg/kg (Mythimna separata [5]) [%] | mortality at 20 mg/kg (Mythimna separata [6]) [%] | mortality at 40 mg/kg (Mythimna separata [7]) [%] | mortality at 25 mg/kg (Mythimna separata [8]) [%] | mortality at 5 mg/kg (Mythimna separata [9]) [%] | mortality at 30 mg/kg (Mythimna separata [10]) [%] | RatioLC50 (Plutella xylostella [11]) | LC50 (Plutella xylostella [12]) [µg/mL]
1 | CCOC(=O)CCN(Cc1ccccc1)SN(Cc1ccc(CC)cc1)N(C(=O)c1cc(C)cc(C)c1)C(C)(C)C | 100 | – | – | – | – | – | – | – | – | – | – | –
2 | Cc1cc(C)cc(C(=O)N(NC(=O)c2ccc(Cl)cc2)C(C)(C)C)c1 | – | 30 | 100 | 100 | 100 | 50 | 100 | – | – | – | – | –
3 | Cc1cccc(C(=O)N(NC(=O)c2ccc(Cl)cc2)C(C)(C)C)c1 | – | 0 | 90 | 100 | 100 | – | – | – | – | – | – | –
4 | CCCCSSN(C(=O)c1ccc2c(c1C)OC(C)C2)N(C(=O)c1cc(C)cc(C)c1)C(C)(C)C (stereo not drawn) | 80 | 100 | – | – | – | – | – | 100 | 100 | – | – | –
5 | CCc1ccc(CN(SNc2ccc(C)cc2)N(C(=O)c2cc(C)cc(C)c2)C(C)(C)C)cc1 | 100 | – | – | – | – | – | – | – | – | – | – | –
6 | CCCSSN(C(=O)c1ccccc1)N(C(=O)c1ccccc1)C(C)(C)C | – | 0 | 100 | – | – | – | – | 90 | – | – | – | –
7 | CC(C)(C)N(NC(=O)c1ccc(Cl)cc1)C(=O)c1ccccc1 [HALOFENOZIDE] | 10 | 0 | 100 | 100 | 100 | 85 | 100 | – | 70 | 95 | – | –
8 | CCc1ccc(C(=O)N(SSN(C(=O)c2ccc(CC)cc2)N(C(=O)c2cc(C)cc(C)c2)C(C)(C)C)N(C(=O)c2cc(C)cc(C)c2)C(C)(C)C)cc1 | – | 10 | 100 | 100 | 100 | 95 | 100 | – | – | 100 | – | –
9 | Cc1cc(C)cc(C(=O)N(NC(=O)c2ccc3c(c2C)OC(C)C3)C(C)(C)C)c1 (stereo not drawn) [FUXIAN] | 90 | – | – | – | – | – | – | – | 100 | – | – | –
10 | Cc1cc(C)cc(C(=O)N(N(SSN(C(=O)c2ccccc2)N(C(=O)c2cc(C)cc(C)c2)C(C)(C)C)C(=O)c2ccccc2)C(C)(C)C)c1 | – | 0 | 10 | 70 | 100 | – | – | – | – | – | – | –
11 | Cc1cc(C)cc(C(=O)N(NC(=O)c2ccccc2)C(C)(C)C)c1 | – | 10 | 80 | 100 | 100 | – | – | – | – | – | – | –
12 | CCCSSN(C(=O)c1ccc(Cl)cc1)N(C(=O)c1ccccc1)C(C)(C)C | 0 | 80 | – | – | – | – | – | 100 | 20 | – | – | –
13 | CCc1ccc(C(=O)NN(C(=O)c2cc(C)cc(C)c2)C(C)(C)C)cc1 [TEBUFENOZIDE] | 55 | 75 | 100 | 100 | 100 | 100 | 100 | – | 95 | 100 | 1 | 56.9 (≈ 161 µM)
14 | CCc1ccc(CN(SNc2ccc(Cl)cc2)N(C(=O)c2cc(C)cc(C)c2)C(C)(C)C)cc1 | 0 | 90 | – | – | – | – | – | 100 | 80 | – | – | –
15 | CC(C)(C)N(NC(=O)c1ccccc1)C(=O)c1ccccc1 [RH-5849] | – | 0 | 95 | – | – | – | – | 70 | – | – | – | –
16 | Cc1cccc(C(=O)N(N(SSN(C(=O)c2ccc(Cl)cc2)N(C(=O)c2cccc(C)c2)C(C)(C)C)C(=O)c2ccc(Cl)cc2)C(C)(C)C)c1 | – | 0 | 100 | 100 | 100 | – | – | – | – | – | – | –
17 | CCCSSN(C(=O)c1ccc(CC)cc1)N(C(=O)c1cc(C)cc(C)c1)C(C)(C)C | 100 | 100 | – | – | – | – | – | – | 100 | – | – | –
18 | CCCCSSN(C(=O)c1ccc(CC)cc1)N(C(=O)c1cc(C)cc(C)c1)C(C)(C)C | 90 | 100 | – | – | – | – | – | – | 100 | – | – | –
19 | Cc1cccc(C(=O)N(NC(=O)c2ccccc2)C(C)(C)C)c1 | – | 0 | 30 | 50 | 100 | – | – | – | – | – | – | –
20 | CCCSSN(C(=O)c1cccc(OC)c1C)N(C(=O)c1cc(C)cc(C)c1)C(C)(C)C | 100 | 100 | – | – | – | – | – | 100 | 100 | – | – | –
21 | CCCCSSN(C(=O)c1cccc(OC)c1C)N(C(=O)c1cc(C)cc(C)c1)C(C)(C)C | 100 | 100 | – | – | – | – | – | 100 | 100 | – | – | –
22 | CCCSSN(C(=O)c1ccc2c(c1C)OC(C)C2)N(C(=O)c1cc(C)cc(C)c1)C(C)(C)C (stereo not drawn) | 100 | 100 | – | – | – | – | – | 100 | 100 | – | – | –
23 | CCCCSSN(C(=O)c1ccccc1)N(C(=O)c1ccccc1)C(C)(C)C | – | 0 | 100 | – | – | – | – | 90 | – | – | – | –
24 | CCCCSSN(C(=O)c1ccc(Cl)cc1)N(C(=O)c1ccccc1)C(C)(C)C | 0 | 90 | – | – | – | – | – | 100 | 30 | – | – | –
25 | Cc1cccc(C(=O)N(N(SSN(C(=O)c2ccccc2)N(C(=O)c2cccc(C)c2)C(C)(C)C)C(=O)c2ccccc2)C(C)(C)C)c1 | – | 0 | 10 | 50 | 100 | – | – | – | – | – | – | –
26 | Cc1cc(C)cc(C(=O)N(N(SSN(C(=O)c2ccc(Cl)cc2)N(C(=O)c2cc(C)cc(C)c2)C(C)(C)C)C(=O)c2ccc(Cl)cc2)C(C)(C)C)c1 | – | 0 | 60 | 90 | 100 | – | – | – | – | – | – | –
27 | CC(C)(C)N(C(=O)c1ccccc1)N(SSN(C(=O)c1ccc(Cl)cc1)N(C(=O)c1ccccc1)C(C)(C)C)C(=O)c1ccc(Cl)cc1 | – | 10 | 100 | 100 | – | 75 | 100 | – | – | 85 | – | –
28 | CC(C)(C)N(C(=O)c1ccccc1)N(SSN(C(=O)c1ccccc1)N(C(=O)c1ccccc1)C(C)(C)C)C(=O)c1ccccc1 | – | 5 | 60 | 85 | 95 | – | – | – | – | – | – | –
